From ChEMBL document CHEMBL3734660, “Inhibitory effect of cytotoxic stilbenes related to resveratrol on the expression of the VEGF, hTERT and c-Myc genes” (Eur J Med Chem, 2015)
Converted amounts (≈) assume the structure as drawn.

What was measured:
HT-29 [1] = assay: Cytotoxicity against human HT-29 cells assessed inhibition of cell proliferation after 3 days by MTT assay; conditions: HT-29, 72 h
[2] = Selectivity ratio of IC50 for HEK293 cells to IC50 for human HT-29 cells; type: ADME, cell-based; conditions: HEK293 cells versus HT-29 cells, read-out: Ratio IC50
HT-29 [3] = assay: Down regulation of VEGF gene expression in human HT-29 cells at 10 ug/mL after 48 hrs by RT-qPCR analysis relative to control; type: functional
Procedure, shortened: (§1)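 HT-29 or MCF-7 cells grown to 70–80% confluence, serum-starved 24 h, then exposed to compound in DMSO for 48 h; DMSO-only control. Total RNA extracted and transcript measured by RT-qPCR, normalized to β-actin and expressed as percentage of control. At least three measurements; mean ± SEM; one-sample t-test.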

HT-29 [4] = assay: Inhibition of VEGF protein secretion in human HT-29 cells at 10 ug/mL after 72 hrs by ELISA relative to control; type: functional; parameters: scale not given: the % may be the effect or the level left
HT-29 [5] = assay: Down regulation of hTERT gene expression in human HT-29 cells at 10 ug/mL after 48 hrs by RT-qPCR analysis relative to control; type: functional
Procedure, shortened: as §1

HEK293 = assay: Cytotoxicity against HEK293 cells assessed inhibition of cell proliferation after 3 days by MTT assay; conditions: Homo sapiens, HEK293, 72 h
[6] = Selectivity ratio of IC50 for HEK293 cells to IC50 for human MCF7 cells; type: ADME, cell-based; conditions: HEK293 cells versus MCF7 cells, read-out: Ratio IC50
HT-29 [7] = assay: Down regulation of c-Myc gene expression in human HT-29 cells at 10 ug/mL after 48 hrs by RT-qPCR analysis relative to control; type: functional
Procedure, shortened: as §1

MCF7 [8] = assay: Cytotoxicity against human MCF7 cells assessed inhibition of cell proliferation after 3 days by MTT assay; conditions: MCF7, 72 h
HT-29 [9] = assay: Inhibition of VEGF protein secretion in human HT-29 cells at 3 ng/mL after 72 hrs by ELISA relative to control; type: functional; parameters: scale not given: the % may be the effect or the level left
MCF7 [10] = assay: Potency index, ratio of compound activity to resveratrol activity for down regulation of hTERT gene expression in human MCF7 cells; type: functional
HT-29 [11] = assay: Down regulation of VEGF gene expression in human HT-29 cells at 1 ng/mL after 48 hrs by RT-qPCR analysis relative to control; type: functional
Procedure, shortened: as §1

HT-29 [12] = assay: Down regulation of hTERT gene expression in human HT-29 cells at 1 ng/mL after 48 hrs by RT-qPCR analysis relative to control; type: functional
Procedure, shortened: as §1

MCF7 [13] = assay: Down regulation of VEGF gene expression in human MCF7 cells at 2 ng/mL after 48 hrs by RT-qPCR analysis relative to control; type: functional
Procedure, shortened: as §1

MCF7 [14] = assay: Down regulation of hTERT gene expression in human MCF7 cells at 2 ng/mL after 48 hrs by RT-qPCR analysis relative to control; type: functional
Procedure, shortened: as §1

MCF7 [15] = assay: Down regulation of c-Myc gene expression in human MCF7 cells at 1 ng/mL after 48 hrs by RT-qPCR analysis relative to control; type: functional
Procedure, shortened: as §1

HT-29 [16] = assay: Down regulation of c-Myc gene expression in human HT-29 cells at 3 ng/mL after 48 hrs by RT-qPCR analysis relative to control; type: functional
Procedure, shortened: as §1

MCF7 [17] = assay: Down regulation of VEGF gene expression in human MCF7 cells at 1 ng/mL after 48 hrs by RT-qPCR analysis relative to control; type: functional
Procedure, shortened: as §1

MCF7 [18] = assay: Down regulation of hTERT gene expression in human MCF7 cells at 1 ng/mL after 48 hrs by RT-qPCR analysis relative to control; type: functional
Procedure, shortened: as §1

HT-29 [19] = assay: Inhibition of VEGF protein secretion in human HT-29 cells at 1 ng/mL after 72 hrs by ELISA relative to control; type: functional; parameters: scale not given: the % may be the effect or the level left
HT-29 [20] = assay: Down regulation of c-Myc gene expression in human HT-29 cells at 1 ng/mL after 48 hrs by RT-qPCR analysis relative to control; type: functional
Procedure, shortened: as §1

HT-29 [21] = assay: Down regulation of VEGF gene expression in human HT-29 cells at 2 ng/mL after 48 hrs by RT-qPCR analysis relative to control; type: functional
Procedure, shortened: as §1

HT-29 [22] = assay: Potency index, ratio of compound activity to resveratrol activity for down regulation of c-Myc gene expression in human HT-29 cells; type: functional
MCF7 [23] = assay: Inhibition of VEGF protein secretion in human MCF7 cells at 2 ng/mL after 72 hrs by ELISA relative to control; type: functional; parameters: scale not given: the % may be the effect or the level left
HT-29 [24] = assay: Potency index, ratio of compound activity to resveratrol activity for down regulation of hTERT gene expression in human HT-29 cells; type: functional
MCF7 [25] = assay: Inhibition of VEGF protein secretion in human MCF7 cells at 1 ng/mL after 72 hrs by ELISA relative to control; type: functional; parameters: scale not given: the % may be the effect or the level left
MCF7 [26] = assay: Down regulation of c-Myc gene expression in human MCF7 cells at 2 ng/mL after 48 hrs by RT-qPCR analysis relative to control; type: functional
Procedure, shortened: as §1

HT-29 [27] = assay: Down regulation of c-Myc gene expression in human HT-29 cells at 2 ng/mL after 48 hrs by RT-qPCR analysis relative to control; type: functional
Procedure, shortened: as §1

MCF7 [28] = assay: Potency index, ratio of compound activity to resveratrol activity for down regulation of c-Myc gene expression in human MCF7 cells; type: functional
HT-29 [29] = assay: Down regulation of hTERT gene expression in human HT-29 cells at 3 ng/mL after 48 hrs by RT-qPCR analysis relative to control; type: functional
Procedure, shortened: as §1

MCF7 [30] = assay: Potency index, ratio of compound activity to resveratrol activity for down regulation of VEGF gene expression in human MCF7 cells; type: functional
[31] = Inhibition of VEGF protein secretion in human HT-29 cells at 2 ng/mL after 72 hrs by ELISA relative to control; type: functional; parameters: scale not given: the % may be the effect or the level left
HT-29 [32] = assay: Down regulation of VEGF gene expression in human HT-29 cells at 3 ng/mL after 48 hrs by RT-qPCR analysis relative to control; type: functional
Procedure, shortened: as §1

HT-29 [33] = assay: Down regulation of hTERT gene expression in human HT-29 cells at 2 ng/mL after 48 hrs by RT-qPCR analysis relative to control; type: functional
Procedure, shortened: as §1

MCF7 [34] = assay: Down regulation of VEGF gene expression in human MCF7 cells at 10 ug/mL after 48 hrs by RT-qPCR analysis relative to control; type: functional
Procedure, shortened: as §1

MCF7 [35] = assay: Inhibition of VEGF protein secretion in human MCF7 cells at 10 ug/mL after 72 hrs by ELISA relative to control; type: functional; parameters: scale not given: the % may be the effect or the level left
MCF7 [36] = assay: Down regulation of c-Myc gene expression in human MCF7 cells at 10 ug/mL after 48 hrs by RT-qPCR analysis relative to control; type: functional
Procedure, shortened: as §1

MCF7 [37] = assay: Down regulation of hTERT gene expression in human MCF7 cells at 10 ug/mL after 48 hrs by RT-qPCR analysis relative to control; type: functional
Procedure, shortened: as §1

Nc1cccc(/C=C/c2ccccc2)c1
IC50 (HT-29 [1]): 12.9 µg/mL (≈ 66.1 µM) | selectivity ratio [2]: 6.5 | Activity (HT-29 [3]): 100% | Activity (HT-29 [4]): 77% | Activity (HT-29 [5]): 100% | IC50 (HEK293): 84 µg/mL (≈ 430 µM) | selectivity ratio [6]: 6 | Activity (HT-29 [7]): 100% | IC50 (MCF7 [8]): 14 µg/mL (≈ 71.7 µM)

COc1ccccc1/C=C/c1cccc(N)c1
IC50 (HT-29 [1]): 25.3 µg/mL (≈ 112 µM) | selectivity ratio [2]: 1.8 | Activity (HT-29 [3]): 67% | Activity (HT-29 [4]): 75% | Activity (HT-29 [5]): 52% | IC50 (HEK293): 45 µg/mL (≈ 200 µM) | selectivity ratio [6]: 1.2 | Activity (HT-29 [7]): 45% | IC50 (MCF7 [8]): 38.7 µg/mL (≈ 172 µM)

Nc1cccc(/C=C/c2cccc(O)c2)c1
IC50 (HT-29 [1]): 43 µg/mL (≈ 204 µM) | selectivity ratio [2]: > 2.3 | Activity (HT-29 [3]): 52% | Activity (HT-29 [4]): 92% | Activity (HT-29 [5]): 58% | IC50 (HEK293): > 100 µg/mL | selectivity ratio [6]: > 1.8 | Activity (HT-29 [7]): 54% | IC50 (MCF7 [8]): 54 µg/mL (≈ 256 µM)

COc1ccc(/C=C/c2ccc(N)cc2)cc1
Activity (HT-29 [9]): 59% | Ratio (MCF7 [10]): 3000 | Activity (HT-29 [11]): 65% | Activity (HT-29 [12]): 100% | Activity (MCF7 [13]): 36% | Activity (MCF7 [14]): 51% | Activity (MCF7 [15]): 54% | Activity (HT-29 [16]): 69% | IC50 (HT-29 [1]): 0.0036 µg/mL (≈ 0.016 µM) | selectivity ratio [2]: 3.4 | Activity (MCF7 [17]): 48% | Activity (MCF7 [18]): 80% | Activity (HT-29 [19]): 92% | Activity (HT-29 [20]): 88% | Activity (HT-29 [21]): 66% | Ratio (HT-29 [22]): 3000 | Activity (MCF7 [23]): 75% | IC50 (HEK293): 0.012 µg/mL (≈ 0.0533 µM) | Ratio (HT-29 [24]): 3000 | selectivity ratio [6]: 5.7 | Activity (MCF7 [25]): 100% | Activity (MCF7 [26]): 30% | Activity (HT-29 [27]): 71% | Ratio (MCF7 [28]): 3000 | IC50 (MCF7 [8]): 0.0021 µg/mL (≈ 0.00932 µM) | Activity (HT-29 [29]): 48% | Ratio (MCF7 [30]): 5000 | Activity [31]: 84% | Activity (HT-29 [32]): 67% | Activity (HT-29 [33]): 100%

COc1cccc(/C=C/c2ccccc2N)c1
IC50 (HT-29 [1]): 21.2 µg/mL (≈ 94.1 µM) | selectivity ratio [2]: < 0.1 | Activity (HT-29 [3]): 100% | Activity (HT-29 [4]): 51% | Activity (HT-29 [5]): 35% | IC50 (HEK293): 0.5 µg/mL (≈ 2.22 µM) | selectivity ratio [6]: < 0.1 | Activity (HT-29 [7]): 79% | IC50 (MCF7 [8]): 6.1 µg/mL (≈ 27.1 µM)

Nc1cccc(/C=C/c2ccccc2O)c1
IC50 (HT-29 [1]): 30.4 µg/mL (≈ 144 µM) | selectivity ratio [2]: 3.2 | Activity (HT-29 [3]): 38% | Activity (HT-29 [4]): 76% | Activity (HT-29 [5]): 52% | IC50 (HEK293): 96 µg/mL (≈ 454 µM) | selectivity ratio [6]: 3.9 | Activity (HT-29 [7]): 37% | IC50 (MCF7 [8]): 24.7 µg/mL (≈ 117 µM)

COc1ccc(/C=C/c2ccccc2O)cc1 [2-hydroxy-4'-methoxystilbene]
IC50 (HT-29 [1]): 10 µg/mL (≈ 44.2 µM) | selectivity ratio [2]: 2.1 | Activity (HT-29 [3]): 41% | Activity (HT-29 [4]): 69% | Activity (HT-29 [5]): 72% | IC50 (HEK293): 21 µg/mL (≈ 92.8 µM) | selectivity ratio [6]: 1.2 | Activity (HT-29 [7]): 58% | IC50 (MCF7 [8]): 17 µg/mL (≈ 75.1 µM)

Nc1ccc(/C=C/c2ccccc2)cc1 [(E)-4-STYRYLANILINE]
IC50 (HT-29 [1]): 4.4 µg/mL (≈ 22.5 µM) | selectivity ratio [2]: 2.6 | Activity (HT-29 [3]): 24% | Activity (HT-29 [4]): 78% | Activity (HT-29 [5]): 65% | IC50 (HEK293): 11.4 µg/mL (≈ 58.4 µM) | selectivity ratio [6]: 0.7 | Activity (HT-29 [7]): 46% | IC50 (MCF7 [8]): 16 µg/mL (≈ 81.9 µM)

Oc1ccc(/C=C/c2cc(O)cc(O)c2)cc1 [RESVERATROL]
Activity (MCF7 [34]): 54% | IC50 (HT-29 [1]): 34.1 µg/mL (≈ 149 µM) | selectivity ratio [2]: 0.2 | Activity (MCF7 [35]): 100% | Activity (HT-29 [3]): 65% | Activity (HT-29 [4]): 78% | Activity (HT-29 [5]): 57% | IC50 (HEK293): 7.1 µg/mL (≈ 31.1 µM) | selectivity ratio [6]: 0.4 | Activity (HT-29 [7]): 51% | Activity (MCF7 [36]): 41% | IC50 (MCF7 [8]): 16.1 µg/mL (≈ 70.5 µM) | Activity (MCF7 [37]): 77%
